Hits are enriched below; roughly 3.2% of the tested compounds scored in any of these assays.
DAGLB inhibitor: DAGLB lipase inhibitors, primary screen, biochemical, fluorescence, HTS | inhibition, % at 5.17 µM | HEK293T DAGLB membrane lysate, EnzChek fluorogenic substrate | AID 504411, 2011 | Diacylglycerol lipase-beta (Homo sapiens), Q8NCG7 | 340,000 compounds, 0.059% hits; in the data active = inhibition above about 34%;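 note: 0% = enzyme with vehicle and 100% = wells lacking enzyme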
Target sequence (Q8NCG7 whole entry, looked up): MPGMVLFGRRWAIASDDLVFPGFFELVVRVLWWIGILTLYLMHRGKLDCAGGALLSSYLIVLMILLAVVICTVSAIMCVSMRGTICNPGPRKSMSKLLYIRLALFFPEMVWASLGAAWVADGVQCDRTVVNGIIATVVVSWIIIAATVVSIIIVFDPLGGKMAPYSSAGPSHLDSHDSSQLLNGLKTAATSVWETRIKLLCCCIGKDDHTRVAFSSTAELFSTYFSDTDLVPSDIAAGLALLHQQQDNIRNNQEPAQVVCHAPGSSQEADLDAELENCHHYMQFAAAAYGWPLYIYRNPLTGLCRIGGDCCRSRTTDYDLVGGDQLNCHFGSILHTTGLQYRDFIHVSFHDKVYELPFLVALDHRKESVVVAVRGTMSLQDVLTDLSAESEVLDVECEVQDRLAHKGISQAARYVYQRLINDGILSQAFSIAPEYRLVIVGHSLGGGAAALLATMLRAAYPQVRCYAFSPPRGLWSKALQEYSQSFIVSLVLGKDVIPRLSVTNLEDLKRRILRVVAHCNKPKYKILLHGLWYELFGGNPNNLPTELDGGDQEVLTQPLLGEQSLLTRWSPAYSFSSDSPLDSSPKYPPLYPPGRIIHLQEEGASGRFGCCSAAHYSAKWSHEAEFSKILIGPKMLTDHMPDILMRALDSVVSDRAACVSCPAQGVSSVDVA
HTRA1 inhibitor: HTRA1 serine protease inhibitors, primary screen, biochemical, fluorescence polarization, HTS | recombinant HTRA1, FP-rhodamine activity-based probe | inhibition, % at 5.96 µM | 340,000 compounds, 0.5% hits | AID 504803, 2011; in the data active = inhibition above about 36%;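 note: 0% = enzyme with DMSO and 100% = wells lacking enzyme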
mABHD4 FP: ABHD4 inhibitors, primary screen, biochemical, fluorescence polarization, mouse | inhibition, % at 8.92 µM | (Lyso)-N-acylphosphatidylethanolamine lipase (Mus musculus), Q8VD66 | purified mABHD4, FP-Rh probe fluorescence polarization | 370,000 compounds, 0.54% hits | AID 720543, 2013;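 active = inhibition exceeding the mean over every tested compound plus 3 SD, cut at about 30% in these data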;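 note: 0% = plate median of compound wells and 100% = S159A mutant with DMSO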
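Material: mouse ABHD4 enzyme, wild type; Benchmarks: S159A mutant high control, sample median low control; Buffer or medium: HEPES pH 7.0, NaCl, Pluronic buffer; Signal: fluorescence polarization; Read-out: percent inhibition of probe binding, normalized to plate controls; Timing: pre-incubation 45 min, probe exposure 60 min, at 25 °C; Dosing: 8.92 µM, single dose.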
PRMT1 FP inh: PRMT1 methyltransferase inhibitors, primary screen, biochemical, fluorescence polarization | Protein arginine N-methyltransferase 1 (Homo sapiens), Q99873 | AID 652257, 2013 | recombinant PRMT1, activity-based probe fluorescence polarization | 370,000 compounds, 1.3% hits | inhibition, % at 2.79 µM;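 active = inhibition above about 21% made by adding two undisclosed values, limit read from the data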
rCAG binder: binders of r(CAG) RNA repeats, primary screen, biochemical, fluorescence. r(CAG) RNA repeat, TO-PRO-1 dye displacement fluorescence. inhibition, % at 3 µM. 370,000 compounds, 1.3% hits;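 active = inhibition above the plate cutoff, the mean of all test compounds on that plate plus 3 SD, cut at about 35% in these data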;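 note: 0% = DMSO alone and 100% = 100 µM mitoxantrone as full dye displacement; higher means more dye released from RNA so lower well fluorescence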
LEDGF integ inh: blockers of LEDGF/p75-dependent integrase strand transfer – biochemical, TR-FRET, high throughput, primary screen; TR-FRET IN-LEDGF/p75 DNA integration, Eu/Cy5; inhibition, % at 3.7 µM; 370,000 compounds, 0.64% hits; AID 743269, 2014;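 active = inhibition above the screen-wide mean plus 3 SD, cut at about 13% in these data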;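 note: signal is the Cy5 over europium emission ratio at 671 and 618 nm; 0% = plate median of compound wells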
rCAG bind conf: small molecules binding CAG repeat RNA – biochemical, fluorescence, confirmation; AID 652065, 2013; shares compounds with rCAG binder; r(CAG) RNA repeat, TO-PRO-1 dye displacement fluorescence; 4,300 compounds, 70% hits; inhibition, % at 3 µM;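 active = inhibition above a per-plate cutoff, the mean inhibition of sample wells plus 3 SD, cut at about 35% in these data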;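 note: loss of TO-PRO-1 fluorescence as compound displaces dye from 1x1 AA loop RNA; 0% = DMSO only wells and 100% = 100 µM mitoxantrone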
DNA CAG counter: displacement of TO-PRO-1 from CAG DNA duplex, counter-screen for rCAG RNA repeat binder project, biochemical, fluorescence, TO-PRO-1 dye, d(CAG) DNA oligo; shares compounds with rCAG binder; d(CAG) DNA oligo TO-PRO-1 dye displacement; inhibition, % at 3 µM; 4,300 compounds, 94% hits; AID 652068, 2013;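 active = inhibition above its plate's cutoff, the mean test-well inhibition plus 3 SD, cut at about 4.8% in these data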;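 note: 0% = DNA dye mix with DMSO and 100% = 100 µM mitoxantrone; hits displace the dye from DNA and so lower well fluorescence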
Active calls of the source: *.

Results for Cc1cc(O)c(-c2cc(C(=O)Nc3ccc(S(=O)(=O)N4CCOCC4)cc3)[nH]n2)cc1C ?
DAGLB inhibitor: 0; HTRA1 inhibitor: -15; mABHD4 FP: -23; PRMT1 FP inh: -5; rCAG binder: 41*; LEDGF integ inh: -2; rCAG bind conf: 29; DNA CAG counter: 15*

How did COc1cc(C)ccc1S(=O)(=O)NC(=O)Cn1nnc(COc2ccc3c(c2)CCCC3)c1C do in these assays?
mABHD4 FP: -1; PRMT1 FP inh: 0; rCAG binder: 48*; LEDGF integ inh: 1; rCAG bind conf: 42*; DNA CAG counter: 12*

How did CC(C)C(C(=O)NCc1ccco1)N(Cc1ccco1)C(=O)CNS(=O)(=O)c1ccc(F)cc1 (stereo unspecified) do in these assays?
DAGLB inhibitor: 1; HTRA1 inhibitor: -3; mABHD4 FP: -4; PRMT1 FP inh: 1; rCAG binder: -2; LEDGF integ inh: -2

Results for NNS(=O)(=O)c1ccc2c(c1)Cc1cc(S(=O)(=O)NN)ccc1-2 ?
DAGLB inhibitor: -4; HTRA1 inhibitor: -43; mABHD4 FP: -1; PRMT1 FP inh: 10; rCAG binder: 42*; LEDGF integ inh: 6; rCAG bind conf: 6; DNA CAG counter: 4

How did Nc1c(C(=O)Nc2ccccc2)c2nc3ccccc3nc2n1CCCN1CCOCC1 do in these assays?
DAGLB inhibitor: 2; HTRA1 inhibitor: -18; mABHD4 FP: -5; PRMT1 FP inh: -6; rCAG binder: 8; LEDGF integ inh: -1

What do the screens show for `Cc1ccc(C2C(C#N)=C(N)Oc3n[nH]c(-c4ccccc4)c32)o1` (stereo unspecified)?
DAGLB inhibitor: 7; HTRA1 inhibitor: 13; mABHD4 FP: 26; PRMT1 FP inh: 19; rCAG binder: 41*; LEDGF integ inh: 6; rCAG bind conf: 40*; DNA CAG counter: 20*

What do the screens show for `CSc1nc2ccc3nc(NC(=O)c4ccc(C)cc4)sc3c2s1`?
DAGLB inhibitor: 0; HTRA1 inhibitor: -12; mABHD4 FP: 1; PRMT1 FP inh: 0; rCAG binder: 4; LEDGF integ inh: -2

What do the screens show for `O=C(/C=C/c1ccccc1Cl)NCCN1CCOCC1`?
DAGLB inhibitor: -1; HTRA1 inhibitor: -3; mABHD4 FP: 1; PRMT1 FP inh: -5; rCAG binder: -4; LEDGF integ inh: -1

What do the screens show for `O=C(/C(=N/O)c1ccccc1)c1ccccc1`?
DAGLB inhibitor: -3; HTRA1 inhibitor: -3; mABHD4 FP: -8; PRMT1 FP inh: -3; rCAG binder: -2; LEDGF integ inh: 1

Results for CC1CCCN(S(=O)(=O)c2ccc(C(=O)Nc3nnc(C4CC4)o3)cc2)C1 (stereo unspecified) ?
DAGLB inhibitor: 2; HTRA1 inhibitor: 1; mABHD4 FP: -9; PRMT1 FP inh: 1; rCAG binder: 16; LEDGF integ inh: -2

Results for CN(Cc1ccccc1)Cc1c(O)ccc2ccccc12 ?
DAGLB inhibitor: 0; HTRA1 inhibitor: 1; mABHD4 FP: 9; PRMT1 FP inh: 9; rCAG binder: 0; LEDGF integ inh: 4

What do the screens show for `COc1cccc(CN2c3ccc(Br)cc3C(=O)CS2(=O)=O)c1`?
DAGLB inhibitor: 29; HTRA1 inhibitor: -135; mABHD4 FP: -52; PRMT1 FP inh: 3; rCAG binder: 52*; LEDGF integ inh: 0; rCAG bind conf: 39*; DNA CAG counter: 16*

How did CC1(C(=O)NS(=O)(=O)c2cccc(C#N)c2)CCN1C(=O)Cc1ccc(-c2ccccc2)cc1 (stereo unspecified) do in these assays?
mABHD4 FP: 3; PRMT1 FP inh: -1; rCAG binder: 41*; LEDGF integ inh: 3; rCAG bind conf: 44*; DNA CAG counter: 11*

What do the screens show for `CCc1cc2c(=O)n(Cc3ccco3)c(SCC(=O)NC3CCS(=O)(=O)C3)nc2s1` (stereo unspecified)?
DAGLB inhibitor: 1; HTRA1 inhibitor: -1; mABHD4 FP: 2; PRMT1 FP inh: 2; rCAG binder: 7; LEDGF integ inh: -2

How did COc1ccc(N(CC(=O)Nc2ccc(OC)c(OC)c2)S(=O)(=O)c2ccccc2)cc1Cl do in these assays?
DAGLB inhibitor: -5; HTRA1 inhibitor: -9; mABHD4 FP: -1; PRMT1 FP inh: -3; rCAG binder: 6; LEDGF integ inh: 6

How did COC(=O)c1c(-c2ccc(C)cc2)csc1NC(=O)C1CC=CCC1C(=O)O (stereo unspecified) do in these assays?
DAGLB inhibitor: 3; HTRA1 inhibitor: -7; mABHD4 FP: -20; PRMT1 FP inh: 8; rCAG binder: 38*; LEDGF integ inh: -1; rCAG bind conf: 38*; DNA CAG counter: 8.5*

How did CC1(C(=O)NS(=O)(=O)c2cccc(OC(F)F)c2)CCN1C(=O)c1ccccc1CCc1ccccc1 (stereo unspecified) do in these assays?
mABHD4 FP: -6; PRMT1 FP inh: 0; rCAG binder: 61*; LEDGF integ inh: 0; rCAG bind conf: 54*; DNA CAG counter: 17*

Results for CC(=O)NS(=O)(=O)c1ccc(NC(=O)/C=C/c2cn(-c3ccccc3)nc2-c2ccccc2)cc1 ?
DAGLB inhibitor: 6; HTRA1 inhibitor: -105; mABHD4 FP: -98; PRMT1 FP inh: 1; rCAG binder: 87*; LEDGF integ inh: -2; rCAG bind conf: 86*; DNA CAG counter: 66*

How did N#Cc1c(Cl)nc(N/N=C/c2ccccc2)c(Cl)c1Cl do in these assays?
DAGLB inhibitor: 1; HTRA1 inhibitor: 1; mABHD4 FP: -5; PRMT1 FP inh: 5; rCAG binder: 45*; LEDGF integ inh: 0; rCAG bind conf: 6; DNA CAG counter: 3

What do the screens show for `Cc1ccc(-c2ccc(CN3C(C)C(=O)N(Cc4cn(Cc5ccco5)nn4)CCS3(=O)=O)cc2)cc1` (stereo unspecified)?
DAGLB inhibitor: -2; HTRA1 inhibitor: -30; mABHD4 FP: -26; PRMT1 FP inh: 2; rCAG binder: 14; LEDGF integ inh: 1

What do the screens show for `Cc1ccc(/C=C/C(=O)Nc2sc(C)c(C)c2C(=O)OC(C)C)o1`?
DAGLB inhibitor: -5; HTRA1 inhibitor: -18; mABHD4 FP: -8; PRMT1 FP inh: 16; rCAG binder: 12; LEDGF integ inh: -1

Source: PubChem (The Scripps Research Institute Molecular Screening Center)
